In ChEMBL document CHEMBL4251739, “Rhodanine as a Potent Scaffold for the Development of Broad-Spectrum Metallo-β-lactamase Inhibitors” (ACS Med Chem Lett, 2018):

Key:
[1] = Inhibition of bacterial L1 expressed in Escherichia coli BL21(DE3) using cefazolin as substrate by spectrometric method; set-up: species or system Bacteria
Outline: (§1)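 Purified enzymes, overexpressed and purified by earlier methods, assayed under steady-state conditions by UV spectrometry in 50 mM Tris, pH 7.0. Substrate for NDM-1, VIM-2 and L1 was cefazolin (50 µM), read at 262 nm. Substrate for ImiS was imipenem (60 µM), read at 300 nm. Inhibitor varied 0–50 µM; IC50 is the concentration giving 50% loss of activity.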

[2] = test system: Bacteria; test: Inhibition of bacterial NDM1 expressed in Escherichia coli DH10B assessed as potentiation of cefazolin-induced antibacterial activity by measuring cefazolin MIC at 32 ug/ml after 16 hrs by broth micro-dilution method (reference value: 8 ug/ml)
[3] = Inhibition of bacterial ImiS expressed in Escherichia coli BL21(DE3) using imipenem as substrate by spectrometric method; set-up: species or system Bacteria; outline: as §1
[4] = test system: Bacteria; test: Inhibition of bacterial VIM2 expressed in Escherichia coli DH10B assessed as potentiation of cefazolin-induced antibacterial activity by measuring cefazolin MIC at 32 ug/ml after 16 hrs by broth micro-dilution method (reference value: 512 ug/ml)
[5] = test system: Bacteria; test: Inhibition of bacterial VIM2 expressed in Escherichia coli BL21(DE3) at 50 uM using cefazolin as substrate by spectrometric method relative to control
[6] = test system: Bacteria; test: Inhibition of bacterial NDM1 expressed in Escherichia coli BL21(DE3) at 50 uM using cefazolin as substrate by spectrometric method relative to control
[7] = test system: Bacteria; test: Inhibition of bacterial L1 expressed in Escherichia coli DH10B assessed as potentiation of cefazolin-induced antibacterial activity by measuring cefazolin MIC at 32 ug/ml after 16 hrs by broth micro-dilution method (reference value: 32 ug/ml)
Outline: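 Dose-dependent cefazolin MIC assay against E. coli DH10B expressing L1 from a pBCSK plasmid, with varied inhibitor doses up to 256 µg/mL. Fold decrease in MIC was taken relative to cefazolin alone. Medium pH was monitored during the assay.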

[8] = test system: Bacteria; test: Inhibition of bacterial ImiS expressed in Escherichia coli DH10B assessed as potentiation of imipenem-induced antibacterial activity by measuring imipenem MIC at 32 ug/ml after 16 hrs by broth micro-dilution method (reference value: 2 ug/ml)
[9] = test system: Bacteria; test: Inhibition of bacterial ImiS expressed in Escherichia coli BL21(DE3) at 50 uM using imipenem as substrate by spectrometric method relative to control
[10] = Inhibition of bacterial VIM2 expressed in Escherichia coli BL21(DE3) using cefazolin as substrate by spectrometric method; set-up: species or system Bacteria; outline: as §1
[11] = Inhibition of bacterial NDM1 expressed in Escherichia coli BL21(DE3) using cefazolin as substrate by spectrometric method; set-up: species or system Bacteria; outline: as §1

IC50 [1] | MIC [2] | IC50 [3] | MIC [4] | inhibition [5] | inhibition [6] | MIC [7] | MIC [8] | inhibition [9] | IC50 [10] | IC50 [11] | Compound
0.16 µM | 8 µg/mL | 19.1 µM | 512 µg/mL | < 50% | < 50% | 8 µg/mL | 2 µg/mL | – | – | – | O=C(O)CN1C(=O)/C(=C/c2ccccn2)SC1=S
0.22 µM | 8 µg/mL | – | 512 µg/mL | – | < 50% | 8 µg/mL | 2 µg/mL | < 50% | 15.3 µM | – | O=C(O)CN1C(=O)/C(=C/c2ccc(Cl)cc2)SC1=S
0.59 µM | 4 µg/mL | – | 512 µg/mL | < 50% | – | 8 µg/mL | 1 µg/mL | < 50% | – | 14.3 µM | O=C(O)c1ccc(N2C(=O)/C(=C/c3cccs3)SC2=S)cc1
0.08 µM | 4 µg/mL | – | 256 µg/mL | – | – | 16 µg/mL | 4 µg/mL | < 50% | 25.1 µM | 21.5 µM | O=C(O)CN1C(=O)/C(=C/c2ccc(Cl)cc2Cl)SC1=S
0.32 µM | 16 µg/mL | – | 256 µg/mL | – | < 50% | 16 µg/mL | 2 µg/mL | < 50% | 4.7 µM | – | COc1ccc(/C=C(\S)C(=O)O)cc1
0.11 µM | 4 µg/mL | – | 256 µg/mL | – | – | 8 µg/mL | 1 µg/mL | < 50% | 12.7 µM | 14.3 µM | O=C(O)CN1C(=O)/C(=C/c2ccc(C(F)(F)F)cc2)SC1=S
0.6 µM | 4 µg/mL | – | 512 µg/mL | < 50% | – | 8 µg/mL | 2 µg/mL | < 50% | – | 25.1 µM | COc1ccc(/C=C2\SC(=S)N(CC(=O)O)C2=O)cc1
0.37 µM | 16 µg/mL | – | 512 µg/mL | < 50% | < 50% | 8 µg/mL | 2 µg/mL | < 50% | – | – | O=C(O)CN1C(=O)/C(=C/c2ccc3ccccc3c2)SC1=S
0.77 µM | 8 µg/mL | – | 512 µg/mL | < 50% | < 50% | 8 µg/mL | 2 µg/mL | < 50% | – | – | O=C(O)CN1C(=O)/C(=C/c2cccs2)SC1=S
0.08 µM | 2 µg/mL | 3.6 µM | 256 µg/mL | – | – | 8 µg/mL | 1 µg/mL | – | 6.9 µM | 8.4 µM | O=C(O)c1ccc(N2C(=O)/C(=C/c3ccc(F)cc3)SC2=S)cc1
0.28 µM | 8 µg/mL | – | 512 µg/mL | – | < 50% | 8 µg/mL | 1 µg/mL | < 50% | 27.9 µM | – | O=C(O)CN1C(=O)/C(=C/c2cccc3ccccc23)SC1=S
0.32 µM | 8 µg/mL | – | 256 µg/mL | < 50% | < 50% | 8 µg/mL | 2 µg/mL | < 50% | – | – | O=C(O)CN1C(=O)/C(=C/c2ccccc2)SC1=S
1.7 µM | 8 µg/mL | – | 512 µg/mL | < 50% | – | 8 µg/mL | 2 µg/mL | < 50% | – | 47 µM | O=C(O)CN1C(=O)/C(=C/c2ccco2)SC1=S
0.2 µM | 4 µg/mL | – | 256 µg/mL | – | – | 8 µg/mL | 2 µg/mL | < 50% | 14.4 µM | 15.4 µM | O=C(O)CN1C(=O)/C(=C/c2ccc(F)cc2)SC1=S
0.18 µM | 4 µg/mL | – | 512 µg/mL | < 50% | – | 8 µg/mL | 1 µg/mL | < 50% | – | 0.69 µM | O=C(O)c1ccc(N2C(=O)/C(=C/c3ccco3)SC2=S)cc1
